Assays:
Mus musculus [1] = assay: Antihyperglycemic activity in mice at a dose of 100 mg/kg; assay type: functional
Procedure, shortened: (§1)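 Diabetic db/db mice, after exclusion of the five most extreme baseline glucose values, randomized into groups of equal mean plasma glucose, 4-6 per group. Oral dosing in 2% Tween 80/saline on afternoons of days 1-3 (fed), and day 4 after 3 h fast. Plasma glucose at 2 and 4 h post-dose; mean expressed as % change from day-1 baseline versus vehicle; ANOVA with one-sided Dunnett's test.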

Mus musculus [2] = assay: Antihyperglycemic activity in mice at a dose of 20 mg/kg; assay type: functional; procedure, shortened: as §1

SMILES: O=S1NC(Cc2cc3cc(Br)ccc3s2)=NO1 (stereo not given)
- Decrease (Mus musculus [1]): -29%
- Decrease (Mus musculus [2]): -20%

SMILES: O=S1NC(Cc2coc3ccc(Br)cc23)=NO1 (stereo not given)
- Decrease (Mus musculus [1]): <15%
- Decrease (Mus musculus [2]): <-15%

SMILES: Cc1ccc(CC2=NOS(=O)N2)cc1C (stereo not given)
- Decrease (Mus musculus [1]): <15%
- Decrease (Mus musculus [2]): <-15%

SMILES: O=S1NC(Cc2coc3c(Cl)cccc23)=NO1 (stereo not given)
- Decrease (Mus musculus [1]): -54%
- Decrease (Mus musculus [2]): -26%

SMILES: Cc1ccc2occ(CC3=NOS(=O)N3)c2c1 (stereo not given)
- Decrease (Mus musculus [1]): -42%
- Decrease (Mus musculus [2]): <-15%

SMILES: O=S1NC(Cc2cc3ccccc3s2)=NO1 (stereo not given)
- Decrease (Mus musculus [1]): -42%
- Decrease (Mus musculus [2]): <-15%

SMILES: O=S1NC(Cc2cc3ccc(F)cc3o2)=NO1 (stereo not given)
- Decrease (Mus musculus [1]): -18%
- Decrease (Mus musculus [2]): <-15%

SMILES: O=S1NC(Cc2ccc(-c3ccccc3)cc2)=NO1 (stereo not given)
- Decrease (Mus musculus [1]): <15%
- Decrease (Mus musculus [2]): <-15%

SMILES: O=S1NC(CC2CCc3ccccc3C2)=NO1 (stereo not given)
- Decrease (Mus musculus [1]): -22%
- Decrease (Mus musculus [2]): <-15%

SMILES: CC1(COc2ccc(CC3SC(=O)NC3=O)cc2)CCCCC1 (stereo not given) [CIGLITAZONE]
- Decrease (Mus musculus [1]): -29%
- Decrease (Mus musculus [2]): <-15%

SMILES: O=S1NC(Cc2cc3cc(F)ccc3s2)=NO1 (stereo not given)
- Decrease (Mus musculus [1]): <15%
- Decrease (Mus musculus [2]): <-15%

SMILES: O=S1NC(Cc2ccc(OCCc3ccccc3)cc2)=NO1 (stereo not given)
- Decrease (Mus musculus [1]): -56%
- Decrease (Mus musculus [2]): <-15%

SMILES: O=S1NC(Cc2cc3ccccc3o2)=NO1 (stereo not given)
- Decrease (Mus musculus [1]): <15%
- Decrease (Mus musculus [2]): <-15%

SMILES: O=S1NC(Cc2c[nH]c3ccccc23)=NO1 (stereo not given)
- Decrease (Mus musculus [1]): -22%
- Decrease (Mus musculus [2]): <-15%

SMILES: O=S1NC(Cc2ccc3c(c2)CCCC3)=NO1 (stereo not given)
- Decrease (Mus musculus [1]): <15%
- Decrease (Mus musculus [2]): <-15%

SMILES: O=S1NC(Cc2coc3ccc(Cl)cc23)=NO1 (stereo not given)
- Decrease (Mus musculus [2]): <-15%

SMILES: O=S1NC(Cc2csc3ccccc23)=NO1 (stereo not given)
- Decrease (Mus musculus [1]): -30%
- Decrease (Mus musculus [2]): <-15%

SMILES: O=S1NC(Cc2coc3c(Cl)cc(Cl)cc23)=NO1 (stereo not given)
- Decrease (Mus musculus [1]): -29%
- Decrease (Mus musculus [2]): <-15%

SMILES: O=S1NC(Cc2ccc(Br)cc2F)=NO1 (stereo not given)
- Decrease (Mus musculus [1]): -28%
- Decrease (Mus musculus [2]): -17%

SMILES: O=S1NC(Cc2cc3cc(F)ccc3o2)=NO1 (stereo not given)
- Decrease (Mus musculus [1]): -25%
- Decrease (Mus musculus [2]): <-15%

SMILES: O=S1NC(Cc2cc3cc(Cl)ccc3s2)=NO1 (stereo not given)
- Decrease (Mus musculus [1]): -24%
- Decrease (Mus musculus [2]): <-15%

SMILES: O=S1NC(Cc2coc3cc(Cl)ccc23)=NO1 (stereo not given)
- Decrease (Mus musculus [1]): -22%
- Decrease (Mus musculus [2]): <-15%

SMILES: O=S1NC(Cc2ccc3c(c2)CCC3)=NO1 (stereo not given)
- Decrease (Mus musculus [1]): <15%
- Decrease (Mus musculus [2]): <-15%

SMILES: O=S1NC(Cc2cccc(Cl)c2)=NO1 (stereo not given)
- Decrease (Mus musculus [1]): -40%
- Decrease (Mus musculus [2]): <-15%

SMILES: CC(C)(C)c1ccc(CC2=NOS(=O)N2)cc1 (stereo not given)
- Decrease (Mus musculus [1]): <15%
- Decrease (Mus musculus [2]): <-15%

SMILES: O=S1NC(CC2CCc3ccccc32)=NO1 (stereo not given)
- Decrease (Mus musculus [1]): <15%
- Decrease (Mus musculus [2]): <-15%

SMILES: O=S1NC(Cc2c[nH]c3ccc(Br)cc23)=NO1 (stereo not given)
- Decrease (Mus musculus [1]): -30%
- Decrease (Mus musculus [2]): -22%

SMILES: O=S1NC(Cc2coc3ccccc23)=NO1 (stereo not given)
- Decrease (Mus musculus [1]): -28%
- Decrease (Mus musculus [2]): <-15%

SMILES: O=S1NC(CC2=C(Cl)c3ccccc3CC2)=NO1 (stereo not given)
- Decrease (Mus musculus [2]): -27%

SMILES: O=S1NC(Cc2ccc(OCc3ccccc3)cc2)=NO1 (stereo not given)
- Decrease (Mus musculus [1]): <-15%

SMILES: O=S1NC(Cc2cccc(C(F)(F)F)c2)=NO1 (stereo not given)
- Decrease (Mus musculus [1]): -34%
- Decrease (Mus musculus [2]): <-15%

SMILES: O=S1NC(Cc2ccc3ccccc3c2)=NO1 (stereo not given)
- Decrease (Mus musculus [1]): -63%
- Decrease (Mus musculus [2]): -37%

SMILES: O=S1NC(CC2=Cc3ccccc3CC2)=NO1 (stereo not given)
- Decrease (Mus musculus [1]): -53%
- Decrease (Mus musculus [2]): -23%

SMILES: O=S1NC(Cc2cc3cc(Cl)ccc3o2)=NO1 (stereo not given)
- Decrease (Mus musculus [1]): -23%
- Decrease (Mus musculus [2]): <-15%

Source: ChEMBL document CHEMBL1125415, “Antihyperglycemic activity of novel substituted 3H-1,2,3,5-oxathiadiazole 2-oxides” (1992)
